Measurements taken from PMC7711931 (ACS Omega, 2020).

What was measured:
[1] = biological target: T1, TR4-LBD (Homo sapiens, UniProt P49116); assay: Circular dichroism spectra of TR4-LBD with or without drug; details: TR4-LBD 0.2 mg/mL, drug 20 μM, 5 mM phosphate buffer pH 7.4
T1 sequence (P49116 341-583 limits assumed): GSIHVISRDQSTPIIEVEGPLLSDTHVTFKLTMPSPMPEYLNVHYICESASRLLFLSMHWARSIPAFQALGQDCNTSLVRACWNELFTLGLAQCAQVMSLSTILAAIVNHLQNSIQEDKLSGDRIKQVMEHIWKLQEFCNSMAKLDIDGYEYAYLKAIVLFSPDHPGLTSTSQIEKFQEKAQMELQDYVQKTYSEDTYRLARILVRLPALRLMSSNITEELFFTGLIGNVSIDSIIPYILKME
Procedure, shortened: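 TR4 ligand-binding domain was expressed in E. coli BL21(DE3) with an N-terminal His6-SUMO tag, purified on His-tag resin, cleaved with SUMO protease, and collected in the flow-through of a second His-tag step. It was desalted into 5 mM phosphate buffer and quantified by BCA. Spectra of protein with or without test compound were recorded in a 0.5 cm path-length cell.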

[2] = system: NQO2; details: read-out: IC50, NQO2 inhibition; cited from earlier work
[3] = biological target: T2, TR4 (Homo sapiens, UniProt P49116); assay: Dual-luciferase reporter assay of TR4 transactivation; type: cell-based; details: for Effect on TR4 transactivation: 10 μM, 24 h, 293T cells, DMSO negative control (Figure 3A); for Effect on TR4 transactivation in the presence of ATRA: drug 10 μM, ATRA 20 μM (Figure 3E); for Luciferase activity (TR4 transactivation), validation of the reporter system: 293T cells cotransfected with pGLO-TR4RE-Dluc and TR4 (Figure 2B)
T2 sequence (P49116 1-596): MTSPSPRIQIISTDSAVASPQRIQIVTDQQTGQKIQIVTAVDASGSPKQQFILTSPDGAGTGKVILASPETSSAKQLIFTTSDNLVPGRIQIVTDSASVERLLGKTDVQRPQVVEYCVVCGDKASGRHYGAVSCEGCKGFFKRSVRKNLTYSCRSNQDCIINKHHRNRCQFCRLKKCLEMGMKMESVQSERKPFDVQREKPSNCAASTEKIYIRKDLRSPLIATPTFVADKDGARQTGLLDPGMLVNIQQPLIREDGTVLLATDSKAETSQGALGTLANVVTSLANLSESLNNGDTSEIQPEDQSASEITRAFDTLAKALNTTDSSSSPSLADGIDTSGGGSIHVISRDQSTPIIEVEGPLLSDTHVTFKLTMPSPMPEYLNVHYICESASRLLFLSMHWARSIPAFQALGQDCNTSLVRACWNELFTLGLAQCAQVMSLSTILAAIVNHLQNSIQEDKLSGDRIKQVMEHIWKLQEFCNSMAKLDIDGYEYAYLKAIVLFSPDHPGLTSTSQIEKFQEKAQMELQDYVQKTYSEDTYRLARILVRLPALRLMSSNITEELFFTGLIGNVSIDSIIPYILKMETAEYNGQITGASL
Procedure, shortened: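 TR4RE-TK-firefly luciferase cassette from pGL3-(DR)3-TK subcloned into pmirGLO, giving a dual-luciferase reporter. Cells were cotransfected with reporter and TR4 expression plasmid for 24 h, then exposed to test compound for another 24 h: 10 μM for screening or a dose range for curves, with DMSO as negative control. Some arms included ATRA 20 μM. Luciferase was read with a dual-luciferase kit. Means of three independent experiments.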

[4] = biological target: T1, TR4-LBD; assay: SPRi assay: binding of TR4-LBD to the immobilized FDA-approved drug library

CD characteristic peak for the β-sheet at 216 nm [1] | EC50 [3] | Effect on TR4 transactivation [3] | Kd [4] | Luciferase activity (TR4 transactivation), validation of the reporter system [3] | CD characteristic peak for α-helix at 208 nm [1] | Efficiency relative to ATRA (EC50 ratio) ([3]; genistein EC50 2.42 μM vs ATRA 23.8 μM) | SMILES | IC50 [2] | Effect on TR4 transactivation in the presence of ATRA [3]
significantly reduced | 1050 nM | most potent inhibitor | – | – | – | – | Cc1cn(-c2cc(NC(=O)c3ccc(C)c(Nc4nccc(-c5cccnc5)n4)c3)cc(C(F)(F)F)c2)cn1 [Nilotinib (AMN-107)] | 1800 nM | almost blocked the activation of TR4 by ATRA
– | 37500 nM | – | 84.8 nM | suppressed | – | – | C=C(c1ccc(C(=O)O)cc1)c1cc2c(cc1C)C(C)(C)CCC2(C)C [bexarotene] | – | –
– | – | – | 100000 nM | elevated | – | – | CC1=C(/C=C/C(C)=C/C=C/C(C)=C/C(=O)O)C(C)(C)CCC1 [ATRA, all-trans-retinoic acid] | – | –
– | 2420 nM | most potent activator | – | – | significantly increased | approximately 10 times | O=c1c(-c2ccc(O)cc2)coc2cc(O)cc(O)c12 [Genistein] | – | equivalent to that of genistein single treatment
